From ChEMBL document CHEMBL3351428, “Uralsaponins M-Y, antiviral triterpenoid saponins from the roots of Glycyrrhiza uralensis” (J Nat Prod, 2014)

Tests used:
[1] = Antiviral activity against Influenza A virus A/WSN/33 (H1N1) infected in MDCK cells assessed as inhibition of virus-induced cell death at 100 uM after 36 hrs by CellTiter-Glo luminescent cell viability assay; format: functional, Influenza A virus (A/WSN/1933(H1N1))
How it was run: (§1)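 MDCK cells in DMEM/10% FBS with penicillin-streptomycin, seeded 1 × 10^5/well 24 h before infection (37 °C, 5% CO2). Virus was grown in MDCK with 2 μg/mL TPCK-trypsin. Compound premixed with virus 15 min at room temperature, then added after medium removal. Read at 36 h postinfection by microscopy, confirmed by CellTiter-Glo. Inhibition % computed from luminescence relative to DMSO with/without virus. IC50 measured for significant inhibitors.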

[2] = tested on: MDCK; assay: Cytotoxicity against MDCK cells assessed as reduction in cell viability at 100 uM after 36 hrs by CellTiter-Glo luminescent assay; format: cell-based, Canis lupus familiaris; details: dog
How it was run: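 Uninfected MDCK cells, grown in DMEM with 10% FBS, 100 U/mL penicillin and 100 μg/mL streptomycin, were incubated with compound for 36 h. Cytopathic effect was scored by microscopy and confirmed by CellTiter-Glo luminescent viability read-out.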

[3] = Antiviral activity against Influenza A virus A/WSN/33 (H1N1) infected in MDCK cells assessed as inhibition of virus-induced cell death after 36 hrs by CellTiter-Glo luminescent cell viability assay; format: functional, cell-based, Influenza A virus (A/WSN/1933(H1N1)); how it was run: as §1
[4] = tested on: Human immunodeficiency virus 1; assay: Antiviral activity against VSV-G protein pseudotyped HIV1 infected in 293T cells assessed as inhibition of viral replication after 48 hrs by luciferase reporter assay; format: functional, organism-based; details: Human immunodeficiency virus 1, HEK-293T
How it was run: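 Pseudovirus was made by cotransfecting 293T cells with pNL-Luc-E and pHIT/G and harvesting filtered supernatant after 48 h. Capsid level was quantified by p24 ELISA. SupT1 cells were infected at MOI 1 with or without compound (efavirenz as positive control) at […] for 48 h. Luciferase read-out gave inhibition rate. Compounds above 50% at 100 μM were taken to IC50.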

[5] = tested on: Human immunodeficiency virus 1; assay: Antiviral activity against VSV-G protein pseudotyped HIV1 infected in 293T cells assessed as inhibition of viral replication at 100 uM after 48 hrs by luciferase reporter assay; format: functional; details: Human immunodeficiency virus 1, HEK-293T

In the case of CC(=O)O[C@@H]1C[C@](C)(C(=O)O)C[C@H]2C3=CC(=O)[C@@H]4[C@@]5(C)CC[C@H](O[C@H]6O[C@H](C(=O)O)[C@@H](O)[C@H](O)[C@H]6O[C@@H]6O[C@H](C(=O)O)[C@@H](O)[C@H](O)[C@H]6O)C(C)(C)[C@@H]5CC[C@@]4(C)[C@]3(C)CC[C@@]12C, the inhibition at 100 µM [1] is reported as 47.5%, the Activity [2] is reported as “Non-toxic” and the IC50 [3] is reported as 49.1 µM. It also gave an IC50 [4] of 29.5 µM.

CC1(C)[C@@H](O)CC[C@]2(C)[C@H]3C(=O)C=C4[C@@H]5C[C@@](C)(C(=O)O)CC[C@]5(C)CC[C@@]4(C)[C@]3(C)CC[C@@H]12 [ENOXOLONE] showed an IC50 [4] of 28.8 µM.

With CC1(C)[C@@H](O[C@@H]2O[C@H](C(=O)O)[C@@H](O)[C@H](O)[C@H]2O[C@@H]2O[C@H](C(=O)O)[C@@H](O)[C@H](O)[C@H]2O)CC[C@]2(C)[C@H]3C(=O)C=C4[C@@H]5C[C@]6(C)C[C@@H](OC6=O)[C@]5(C)CC[C@@]4(C)[C@]3(C)CC[C@@H]12 the inhibition at 100 µM [5] was > 50% and the IC50 [4] was 87.1 µM.

CCOC(=O)C1=C[C@@H](OC(CC)CC)[C@H](NC(C)=O)[C@@H](N)C1 [OSELTAMIVIR PHOSPHATE] showed an inhibition at 100 µM [1] of 78% and an IC50 [3] of 45.6 µM.

In the case of CC1(C)[C@@H](O[C@H]2O[C@H](C(=O)O)[C@@H](O)[C@H](O)[C@H]2O[C@@H]2OC[C@H](O)[C@H](O)[C@H]2O)CC[C@]2(C)[C@H]3C(=O)C=C4[C@@H]5C[C@@](C)(C(=O)O)CC[C@]5(C)CC[C@@]4(C)[C@]3(C)CC[C@@H]12, the inhibition at 100 µM [5] is reported as > 50% and the IC50 [4] is reported as 85.1 µM.

For C[C@@H]1O[C@@H](O[C@@H]2CC(C)(C)C[C@H]3C4=CC(=O)[C@@H]5[C@@]6(C)CC[C@H](O[C@@H]7O[C@H](C(=O)O)[C@@H](O)[C@H](O)[C@H]7O[C@@H]7O[C@H](C(=O)O)[C@@H](O)[C@H](O)[C@H]7O)C(C)(C)[C@@H]6CC[C@@]5(C)[C@]4(C)CC[C@@]23C)[C@H](O)[C@H](O)[C@H]1O, the inhibition at 100 µM [1] was 47.5%, the Activity [2] was “Non-toxic” and the IC50 [3] was 39.6 µM.

In the case of CC1(C)[C@@H](O[C@@H]2O[C@H](C(=O)O)[C@@H](O)[C@H](O)[C@H]2O[C@@H]2O[C@H](C(=O)O)[C@@H](O)[C@H](O)[C@H]2O)CC[C@]2(C)[C@H]3CC=C4[C@@H]5C[C@@](C)(C(=O)O)CC[C@]5(C)CC[C@@]4(C)[C@]3(C)CC[C@@H]12, the inhibition at 100 µM [5] is reported as > 50% and the IC50 [4] is reported as 83.2 µM.

In the case of C[C@@H]1O[C@@H](O[C@H]2[C@H](O[C@H]3[C@H](O[C@H]4CC[C@]5(C)[C@H]6C(=O)C=C7[C@@H]8C[C@@](C)(C(=O)O)[C@H](O)C[C@]8(C)CC[C@@]7(C)[C@]6(C)CC[C@H]5C4(C)C)O[C@H](C(=O)O)[C@@H](O)[C@@H]3O)O[C@H](CO)[C@@H](O)[C@@H]2O)[C@H](O)[C@H](O)[C@H]1O, the inhibition at 100 µM [1] is reported as 47.5%, the Activity [2] is reported as “Non-toxic” and the IC50 [3] is reported as 42.7 µM.

For CC(=O)O[C@@H]1C[C@](C)(C=O)C[C@H]2C3=CC(=O)[C@@H]4[C@@]5(C)CC[C@H](O)C(C)(C)[C@@H]5CC[C@@]4(C)[C@]3(C)CC[C@@]12C, the inhibition at 100 µM [5] was > 50% and the IC50 [4] was 69.2 µM.

For CC1(C)[C@@H](O[C@@H]2O[C@H](CO)[C@@H](O)[C@H](O)[C@H]2O)CC[C@]2(C)[C@H]3C(=O)C=C4[C@@H]5C[C@@](C)(C(=O)O)CC[C@]5(C)CC[C@@]4(C)[C@]3(C)CC[C@@H]12, the inhibition at 100 µM [5] was > 50% and the IC50 [4] was 41.7 µM.
